Laboratory results published in paper PMC6387599 (Drug Design, Development and Therapy, 2019).

Legend:
[1] = Equilibrium solubility in distilled water; format: physicochemical; conditions: 25°C, 72 hours
Method in brief: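 Supernatant sampled at 0, 12, 24, 36, 48, 60 and 72 h and passed through a 0.45-µm filter. Concentration measured by HPLC at 242 nm, 30°C, 1.0 mL/min. Mobile phase was methanol or acetonitrile with phosphate buffer (pH 8.0 or 7.4; 70:30 or 80:20 v/v), depending on compound.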

[2] = tested on: IL-6 production in LPS-induced A549 cells; experiment: Inhibition of IL-6 production; format: cell-based; conditions: Homo sapiens, A549, 24 h, read-out: inhibitory rate on IL-6
Method in brief: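 A549 cells preincubated 1 h with test compound (10^-11–10^-6 M), then stimulated with LPS-EB (5 µL of 10 µg/mL solution) for 24 h. IL-6 in supernatants measured by ELISA, read at 450 nm. Inhibitory rate of IL-6 production calculated; IC50 from dose–response curves; n=3, mean ± SD.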

xylene-induced ear edema = experiment: Xylene-induced ear edema test; format: in vivo; conditions: mice, intraperitoneal, equivalent to 200 μg/kg Bud, 1 hour before xylene
Method in brief: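 Male Kunming mice (20–25 g), n=10 per group, dosed intraperitoneally (0.1 mL/10 g body weight) with test compound at a dose equivalent to 200 µg/kg budesonide; vehicle 2% DMSO. After 1 h, 20 µL xylene applied to right ear, left ear untreated. Killed 1 h later; 6-mm ear discs weighed. Edema = right minus left ear weight. Analysed by one-way ANOVA with Fisher's LSD; mean ± SD.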

equilibrium solubility [1]: 0.0022 g/100 g water
Structure (SMILES): CCCC1O[C@@H]2C[C@H]3[C@@H]4CCC5=CC(=O)C=C[C@]5(C)[C@H]4[C@@H](O)C[C@]3(C)[C@]2(C(=O)CO)O1 (stereo partly drawn) [Bud, budesonide]
inhibition at 0.001 µM [2]: > 50%
inhibition of ear edema (xylene-induced ear edema): 17.19%
